IMP-1 inh-1 = inhibitors of Pseudomonas aeruginosa IMP-1 metallo-beta-lactamase | purified IMP-1, nitrocefin hydrolysis, epi-absorbance fluorescence | inhibition, % at 5.6 µM | actives 0.45% (n = 290,000);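 active = inhibition above the mean plus 3 SD of all compounds in the same screening run, cut at about 4.5% in these data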;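 also: 0% = IMP-1 with DMSO and 100% = DMSO wells lacking enzyme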
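Assay system: purified recombinant IMP-1 beta-lactamase. Input: IMP-1 0.2 nM before substrate addition. Buffer or medium: Zinc- and detergent-supplemented HEPES buffer, pH 7.1. Schedule: 25 °C, 15 min preincubation, 25 min reaction. Signal: Epi-absorbance fluorescence, 480 nm excitation, 530 nm emission. Evaluation: percent inhibition from optical density relative to buffer-blank wells.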
ASAP1 inh = ASAP1 ArfGAP inhibition | ASAP1-stimulated ARF1 GTP hydrolysis, GDP FP detection | AID 624377 | inhibition, % at 16.5 µM | actives 0.19% (n = 360,000) | Q9ULH1; in the data active = inhibition above about 25%;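 also: 0% = vehicle with enzyme and substrate and 100% = no enzyme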
ARFGAP1 inh = inhibits rat ARF GTPase activating protein 1. Q62848. Arfgap1-stimulated ARF1 GTP hydrolysis, GDP FP detection. inhibition, % at 16.5 µM. actives 0.26% (n = 360,000);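 active = inhibition above a per-plate limit, mean inhibition of low control wells plus 3 SD, cut at about 25% in these data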;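 also: 0% = DMSO wells with enzyme and 100% = wells lacking Arfgap1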
Target sequence (Q62848 1-136 limits assumed): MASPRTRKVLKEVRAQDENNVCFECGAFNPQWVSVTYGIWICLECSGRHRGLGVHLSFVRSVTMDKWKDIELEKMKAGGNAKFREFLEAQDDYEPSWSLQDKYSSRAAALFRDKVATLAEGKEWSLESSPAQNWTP
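Material: rat Arfgap1 GAP domain (His6, aa 1-136), purified enzyme. Also added: human ARF1(Δ1-17)-GTP substrate. Compound dosing: 16.5 µM single point, 1.26% DMSO. Timing: enzyme reaction 120 min at 25 °C after 20 min preincubation. Signal: GDP detection by fluorescence polarization. Read-out basis: percent inhibition of GAP-stimulated GDP formation, scaled between DMSO and no-Arfgap1 medians.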
VIM-2 inh = blocks Pseudomonas aeruginosa VIM-2 metallo-beta-lactamase | inhibition, % at 5.6 µM | actives 0.89% (n = 290,000) | purified VIM-2, nitrocefin hydrolysis, epi-absorbance fluorescence;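 active = inhibition above the mean of all tested compounds plus 3 SD, cutoff set per screening run, cut at about 7.5% in these data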;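 also: red hydrolysis product quenches plate fluorescence so inhibitors raise well fluorescence; 0% = enzyme with DMSO and 100% = DMSO without enzyme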
PHOSPHO1 inh = blocks human PHOSPHO1 phosphatase activity; Q8TCT1; inhibition, % at 13.3 µM; recombinant PHOSPHO1, absorbance phosphatase assay; actives 1.1% (n = 290,000); AID 1565; in the data active = inhibition above about 60%
Target sequence (Q8TCT1 whole entry, looked up): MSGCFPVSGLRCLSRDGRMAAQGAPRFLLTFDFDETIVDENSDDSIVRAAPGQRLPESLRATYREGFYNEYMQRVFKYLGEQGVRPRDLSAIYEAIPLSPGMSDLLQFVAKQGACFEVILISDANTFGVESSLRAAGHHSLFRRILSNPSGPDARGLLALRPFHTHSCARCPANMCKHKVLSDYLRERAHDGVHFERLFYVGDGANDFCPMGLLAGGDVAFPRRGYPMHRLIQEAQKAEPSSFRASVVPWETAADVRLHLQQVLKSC
Calb FLC = affects C. albicans growth with fluconazole | C. albicans CaCi-2 + fluconazole, Alamar Blue growth, 48 h | growth inhibition, % (concentration not given with the values) | actives 0.57% (n = 300,000);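 active = growth inhibition above about 58% in most replicates, limit read from the data, passing the limit was not always enough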;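 also: all wells also contain fluconazole at 8 µg/ml as a sub-toxic cotreatment; 0% = median of DMSO wells and 100% = median of geldanamycin control wells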
IMP-1 inh-2 = IMP-1 inhibition, counter-screen for VIM-2 inhibitors | inhibition, % at 5.6 µM | shares compounds with VIM-2 inh | 1,300 tested, under 10 active | purified IMP-1, nitrocefin hydrolysis, epi-absorbance fluorescence | AID 1856; call rule not given here;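 also: 0% = enzyme with vehicle and 100% = vehicle without enzyme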
VIM-2 FRET inh = inhibits VIM-2 in FRET assay to exclude epi-absorbance artifacts; inhibition, % at 5.6 µM; actives 23% (n = 1,300); shares compounds with VIM-2 inh; purified VIM-2, CCF2 FRET substrate hydrolysis;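 active = inhibition above the mean of all tested compounds plus 3 SD, cut at about 19% in these data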;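 also: 0% = VIM-2 plus DMSO and 100% = no enzyme wells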
TEM-1 inh = TEM-1 inhibition, counter-screen for VIM-2 inhibitors; shares compounds with VIM-2 inh; Purified TEM-1, nitrocefin hydrolysis, epi-absorbance fluorescence; inhibition, % at 5.6 µM; actives 3% (n = 1,300); AID 1866;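 active = inhibition above that campaign's mean inhibition plus 3 SD, cut at about 0.46% in these data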;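 also: 0% = TEM-1 with DMSO and 100% = TEM-1 with 100 µM potassium clavulanate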
Target sequence (P62593 whole entry, looked up): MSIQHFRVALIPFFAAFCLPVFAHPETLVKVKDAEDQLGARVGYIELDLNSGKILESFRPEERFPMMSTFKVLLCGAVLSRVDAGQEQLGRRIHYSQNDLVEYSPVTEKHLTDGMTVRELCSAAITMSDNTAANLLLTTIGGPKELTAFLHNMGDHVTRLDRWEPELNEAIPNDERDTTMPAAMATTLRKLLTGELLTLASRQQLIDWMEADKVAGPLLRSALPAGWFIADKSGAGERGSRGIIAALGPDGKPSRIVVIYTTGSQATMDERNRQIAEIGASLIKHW
VIM-2 inh conf = confirmation of P. aeruginosa VIM-2 metallo-beta-lactamase inhibitors; inhibition, % at 5.6 µM; actives 96% (n = 1,300); shares compounds with VIM-2 inh; AID 2187; purified VIM-2, nitrocefin hydrolysis, epi-absorbance;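 active = inhibition of the VIM-2 beta-lactamase enzyme above about 11% from the earlier first-round screen, limit read from the data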;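 also: 0% = VIM-2 with DMSO and 100% = buffer wells without enzyme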
An asterisk follows results filed as active. An excerpt weighted towards active compounds, which were near 2.6% of everything screened.

For Cc1ccc(S(=O)(=O)NCc2ccccc2Br)cc1 the results were ASAP1 inh 14.9 and ARFGAP1 inh 1.8.
`CCCc1cc2c(OC)ccc(O)c2c(=O)n1C` gave ASAP1 inh 0.3 and ARFGAP1 inh 0.3.
CCCCOc1ccc(-c2ncc(N)cn2)cc1 was read as IMP-1 inh-1 -3.2, ASAP1 inh -2.4, ARFGAP1 inh 2.4, VIM-2 inh -2.4, PHOSPHO1 inh 36.8 and Calb FLC 3.3.
For CC(C)N(C(=O)CSc1nn2c(=O)c(C(C)(C)C)nnc2s1)c1ccccc1 the results were IMP-1 inh-1 -1.3, ASAP1 inh -1.8, ARFGAP1 inh -4.8, VIM-2 inh -0.5, PHOSPHO1 inh 24.9 and Calb FLC -4.5.
For COc1ccc2nc(C)cc(Nc3ccc(N4CCN(C)CC4)cc3)c2c1 the results were IMP-1 inh-1 -1.8, ASAP1 inh -10.6, ARFGAP1 inh -6.2, VIM-2 inh 90.0*, PHOSPHO1 inh 28.6, Calb FLC -3.8, IMP-1 inh-2 -3.3, VIM-2 FRET inh -4.6, TEM-1 inh -5.5 and VIM-2 inh conf 90.7*.
Cc1ccc(-c2ccc(/C=N/n3cnnc3)o2)cc1Cl was read as IMP-1 inh-1 -3.6, ASAP1 inh -6.2, ARFGAP1 inh -8.6, VIM-2 inh 21.4*, PHOSPHO1 inh -10.2, Calb FLC 32.3, IMP-1 inh-2 -3.8, VIM-2 FRET inh -8.9, TEM-1 inh -7.1 and VIM-2 inh conf 44.5*.
Screening CCCCNC(=O)C(NC(=O)c1ccc2ccccc2c1)C(=O)c1ccccc1 (configuration not stated) returned ASAP1 inh 10.3 and ARFGAP1 inh -1.8.
`O=C(NCC1CCN(C(=O)C(=O)c2cccs2)CC1)c1ccc2c(c1)CCO2` gave ASAP1 inh -10.5 and ARFGAP1 inh -4.9.
CCCOc1ccc(F)cc1-c1cc(C(=O)NCc2cccs2)[nH]n1 was read as ASAP1 inh -11.4 and ARFGAP1 inh 7.4.
Screening Cn1c(SCC(=O)O)nc2sc3c(c2c1=O)CCC3 returned IMP-1 inh-1 -2.1, ASAP1 inh 4.8, ARFGAP1 inh -6.0, VIM-2 inh 13.9*, PHOSPHO1 inh 14.9, Calb FLC 2.1, IMP-1 inh-2 -3.5, VIM-2 FRET inh 30.1*, TEM-1 inh -6.2 and VIM-2 inh conf 21.8*.
Screening O=C1Nc2cc(C(=O)NCCCN3CCCC3)ccc2S/C1=C\c1ccccc1 returned IMP-1 inh-1 -0.2, ASAP1 inh -5.2, ARFGAP1 inh 3.7, VIM-2 inh 13.8*, PHOSPHO1 inh 32.4, Calb FLC 11.1, IMP-1 inh-2 -2.0, VIM-2 FRET inh 32.1*, TEM-1 inh -6.2 and VIM-2 inh conf 23.2*.
`CCCNC(=O)C1(C)CCCN(C(=O)COc2ccc(Cl)cc2Cl)C1` (configuration not stated) gave ASAP1 inh -1.5 and ARFGAP1 inh -10.1.
`C=CCN=C1NC(c2cccc(F)c2)C(C(=O)OC)=C(C)N1Cc1cccc(C(F)(F)F)c1` (configuration not stated) gave ASAP1 inh -10.3 and ARFGAP1 inh -3.4.
For CCc1nc2c(OCCc3cccc(OC)c3)cccn2c1N(C=O)Cc1ccccc1 the results were ASAP1 inh -7.0 and ARFGAP1 inh -10.6.
Screening Cc1cc(NCCCn2ccnc2)n2nc(-c3ccc(Cl)cc3)cc2n1 returned IMP-1 inh-1 -2.3, ASAP1 inh 3.2, ARFGAP1 inh -3.9, VIM-2 inh 38.5*, PHOSPHO1 inh 45.4, Calb FLC 37.0, IMP-1 inh-2 -2.6, VIM-2 FRET inh -23.0, TEM-1 inh -4.8 and VIM-2 inh conf 46.7*.
`Cc1ccccc1-c1ccc2c(c1)[C@@H]1C[C@H]3[C@@H](CN1CC2)[C@H](C)ON3C` gave ASAP1 inh 14.1 and ARFGAP1 inh -2.5.
For CCN(CC)CCn1nc2c3c(cccc3c1=O)-c1ccccc1-2 the results were IMP-1 inh-1 -1.0, ASAP1 inh 20.8, ARFGAP1 inh 3.9, VIM-2 inh 17.2*, PHOSPHO1 inh 16.3, IMP-1 inh-2 -3.3, VIM-2 FRET inh 2.0, TEM-1 inh -6.2 and VIM-2 inh conf 28.9*.
CC1=CC(=O)C(C(C)C)=C/C1=C(\c1cc(C(C)C)c(OP(=O)(O)O)cc1C)c1ccccc1C(=O)O was read as IMP-1 inh-1 -1.8, ASAP1 inh -10.1, ARFGAP1 inh -2.3, VIM-2 inh 18.4*, PHOSPHO1 inh 46.6, Calb FLC -4.9, IMP-1 inh-2 -2.0, VIM-2 FRET inh 31.7*, TEM-1 inh -3.4 and VIM-2 inh conf 25.2*.
For CN1CCN(C(=O)CSc2cc(=O)n(C)c3ccccc23)CC1 the results were IMP-1 inh-1 -2.9, ASAP1 inh 15.4, ARFGAP1 inh 12.2, VIM-2 inh 31.1*, PHOSPHO1 inh 39.2, Calb FLC 28.8, IMP-1 inh-2 -2.2, VIM-2 FRET inh 0.8, TEM-1 inh -5.2 and VIM-2 inh conf 48.9*.
Screening NC(=O)c1cnn2c(C(F)(F)F)cc(-c3ccc(F)cc3)nc12 returned IMP-1 inh-1 0.9, ASAP1 inh -3.0, ARFGAP1 inh -3.0, VIM-2 inh 16.0*, PHOSPHO1 inh 18.2, Calb FLC 7.4, IMP-1 inh-2 -5.3, VIM-2 FRET inh -0.7, TEM-1 inh -8.1 and VIM-2 inh conf 16.2*.
`CCCCc1c(-c2ccccc2OC)ncn1C(C)c1ccccc1` (configuration not stated) gave ASAP1 inh 6.5 and ARFGAP1 inh 9.0.
Screening COc1cc(OC)c2nc(C)c3c(c2c1)N(c1ccc(O)cc1)CC3 returned IMP-1 inh-1 -1.4, ASAP1 inh -4.5, ARFGAP1 inh 0.5, VIM-2 inh 56.5*, PHOSPHO1 inh 16.2, Calb FLC -6.6, IMP-1 inh-2 -4.2, VIM-2 FRET inh -30.9, TEM-1 inh -5.8 and VIM-2 inh conf 68.9*.
